Measurements published in publication PMC10286098 (ACS Omega, 2023).
“And” between values parts separate entries of the source, which are not always exact repeats. Equal entries are not always repeated. Where two headings read alike, the source gives them in different places.

How the values were obtained:
MRC-5 cells = settings: MRC-5 normal lung cells, WST-1, mean ± standard error
hDHODH = hDHODH (Homo sapiens, UniProt Q02127); assay: hDHODH fluorescence-based; assay type: biochemical; settings: for IC50: IC50 over hDHODH, fluorescence-based assay, 10-dose, 3-fold dilution from 10 μM; for fold of the reported DHODH inhibitory activity of Leflunomide: versus Leflunomide 600 nM
In short: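 Contract-run assay in which human DHODH oxidizes L-DHO to orotate, coupled to resazurin conversion to resorufin. Test compounds were run as 10 doses in singlet, with 3-fold dilutions from 10 μM. Reactions ran 60 min at room temperature. Orotate stop mix (5 mM final) was added, then resorufin fluorescence was read.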

[1] = H1975 cells, WST-1, 24 h, mean ± standard error
[2] = A549 cells, WST-1, 24 h, mean ± standard error
[3] = H1299 cells, WST-1, 24 h, mean ± standard error

Chain of hDHODH (Q02127 whole entry): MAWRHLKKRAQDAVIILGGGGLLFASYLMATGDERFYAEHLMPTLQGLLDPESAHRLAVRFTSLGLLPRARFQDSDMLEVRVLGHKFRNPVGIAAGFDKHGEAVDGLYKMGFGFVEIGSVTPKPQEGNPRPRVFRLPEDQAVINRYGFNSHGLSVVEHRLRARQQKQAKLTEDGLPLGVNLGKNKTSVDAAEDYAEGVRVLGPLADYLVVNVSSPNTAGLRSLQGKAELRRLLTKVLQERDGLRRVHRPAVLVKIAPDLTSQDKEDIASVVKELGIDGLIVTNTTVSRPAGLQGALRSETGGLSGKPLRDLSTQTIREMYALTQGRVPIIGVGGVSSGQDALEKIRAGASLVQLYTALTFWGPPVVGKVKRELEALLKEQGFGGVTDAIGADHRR

IC50 (hDHODH) | fold of the reported DHODH inhibitory activity of Leflunomide (hDHODH) [fold] | Compound | TC50 (H1975 cells; [1]) [µM] | TC50 (A549 cells; [2]) [µM] | TC50 (H1299 cells; [3]) [µM] | TC50 (MRC-5 cells) | TC50 (H1975 cells) | TC50 (A549 cells) | TC50 (H1299 cells) | decrease of cell viability (H1975 cells; H1975, 100 μM, 24 h, preliminary screening (Figure S1)) | decrease of cell viability (A549 cells; A549, 100 μM, 24 h, preliminary screening (Figure S1)) | decrease of cell viability (H1299 cells; H1299, 100 μM, 24 h, preliminary screening (Figure S1))
 |  | COc1ccc(-c2ccc3[nH]cc(C(=O)Nc4cccc(C(F)(F)F)c4)c3c2)cc1 [4b, 5-(4-Methoxyphenyl)-N-(3-(trifluoromethyl)phenyl)-1H-indole-3-carboxamide] | 35 ± 4.0 | 17 ± 0.5 | 17 ± 0.3 |  |  |  |  |  |  | 
 |  | O=C(Nc1cccc(C(F)(F)F)c1)c1c[nH]c2ccc(Nc3ccc(O)cc3)cc12 [5a, 5-((4-Hydroxyphenyl)amino)-N-(3-(trifluoromethyl)phenyl)-1H-indole-3-carboxamide] | 33 ± 2.0 | 32 ± 0.9 | 33 ± 0.7 |  |  |  |  |  |  | 
 |  | O=C(Nc1cccc(C(F)(F)F)c1)c1c[nH]c2ccc(Nc3cccc([N+](=O)[O-])c3)cc12 [5d, 5-((3-Nitrophenyl)amino)-N-(3-(trifluoromethyl)phenyl)-1H-indole-3-carboxamide] | 29 ± 4.0 | 16 ± 0.4 | 18 ± 0.5 |  |  |  |  |  |  | 
 |  | Cc1oncc1C(=O)Nc1ccc(C(F)(F)F)cc1 [Leflunomide, reference compound] |  |  |  | 300 < μM | 100 < μM | 100 < TC50 <300 μM | 300 < μM |  |  | 
 |  | CNC(=O)c1cc(Oc2ccc(NC(=O)Nc3ccc(Cl)c(C(F)(F)F)c3)c(F)c2)ccn1 [Regorafenib, reference compound] | 16 ± 0.5 | 13 ± 0.8 | 10 ± 0.4 | 18 ± 2.0 µM |  |  |  | more than 50% | more than 50% | more than 50%
195 nM | 3 | O=C(Nc1cccc(C(F)(F)F)c1)c1c[nH]c2ccc(Br)cc12 [compound 3, 5-Bromo-N-(3-(trifluoromethyl)phenyl)-1H-indole-3-carboxamide] | 28 ± 2.0 | 22 ± 1.0 | 27 ± 0.8 | 45 ± 8.0 µM |  |  |  |  |  | 
1200 nM and 1210 nM |  | O=C(Nc1cccc(C(F)(F)F)c1)c1c[nH]c2ccc(-c3cccc(CN4CCOCC4)c3)cc12 [compound 4a, 5-(3-(Morpholinomethyl)phenyl)-N-(3-(trifluoromethyl)phenyl)-1H-indole-3-carboxamide] | 23 ± 2.0 | 13 ± 0.3 | 13 ± 0.1 | 17 ± 3.0 µM |  |  |  |  |  | 
 |  | COc1ccc(Nc2ccc3[nH]cc(C(=O)Nc4cccc(C(F)(F)F)c4)c3c2)cc1OC [compound 5b, 5-((3,4-Dimethoxyphenyl)amino)-N-(3-(trifluoromethyl)phenyl)-1H-indole-3-carboxamide] | 25 ± 5.0 | 19 ± 0.4 | 16 ± 0.6 |  |  |  |  |  |  | 
421 nM | 1.5 | O=C(Nc1cccc(C(F)(F)F)c1)c1c[nH]c2ccc(Nc3ccc([N+](=O)[O-])cc3)cc12 [compound 5c, 5-((4-Nitrophenyl)amino)-N-(3-(trifluoromethyl)phenyl)-1H-indole-3-carboxamide] | 15 ± 1.0 | 11 ± 0.5 | 11 ± 0.3 | 17 ± 0.3 µM |  |  |  |  |  | 
